The EternaBench riboswitch data

System: MS2 coat protein
Assay: apparent Kd, MS2 coat protein; higher = weaker binding; RNA-MaP array; FMN 200 µM where present
Summary of the method: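 Binding was read on Illumina sequencing-chip clusters where stalled E. coli RNA polymerase had transcribed each design. A titration of SNAP-549-labelled MS2 coat protein began at 0.7 or 1.5 nM and doubled to 3 µM, once without ligand and once with constant ligand, in 100 mM Tris-HCl pH 7.5, 80 mM KCl, 4 mM MgCl2, BSA, DTT, yeast tRNA and Tween-20. The apparent Kd is the median of filtered per-cluster binding-curve fits, based on green signal normalised to red-channel RNA signal and control-cluster median Fmax.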

[1] = designed as: ON switch for flavin mononucleotide, no ligand
[2] = ligand present: flavin mononucleotide, designed as: ON switch for flavin mononucleotide
[3] = designed as: OFF switch for flavin mononucleotide, no ligand
[4] = ligand present: flavin mononucleotide, designed as: OFF switch for flavin mononucleotide

Row | Sequence | apparent Kd [1] [nM] | apparent Kd [2] [nM] | apparent Kd [3] [nM] | apparent Kd [4] [nM]
1 | CAUCAUGCGUCUAAGGAUAUGUCUCACAAGACAUGAGGAUCACCCAUGUAGAAUAAAUAAAUGAUGCAGAAGGUGGAGCGCAUGC | 343 | 57.4 | – | –
2 | GUCAGCUCGUCAGGAUAUACGUCACUGCUUCGGCAGUGUGGUAAGAUCACAUGAGGAUCACCCAUGUAGAAGGGACGAGCUGAG | – | – | 13.3 | 296
3 | AAUUCUUGUGAAGGAUAUACGGCGGGUCGCGCAGUAGAAGGUCACAUGAGGAUCACCCAUGUCGACAAUGCGCAGUAUCGACAA | – | – | 72 | 164
4 | CGGCAAGUCACAGGAUAUGGUGAUGUACAUGAGGAUCACCCAUGUCCGUCUUCUCUCACAAGAUGCCAGAAGGGUGACCUCCGG | 760 | 131 | – | –
5 | AAAUUUAACGAAGGAUAUACUAACAUGAGGAUCACCCAUGUGUGUUUCGUGUUACUGAAAUUCGGGUAGAAGGUCGUAUACAUA | – | – | 80.4 | 33.7
6 | AACAUGGUACAGAAGGGCAAUUUAUUUAAUUAUUAUUUAGAACAGCAUUGCAGGAUAUGUUUAACAUGAGGAUCACCCAUGUAC | 70.4 | 13.8 | – | –
7 | ACGAACCUAGGAUAUACAUGAGGAUCACCCAUGUACUACUAUCCAUGAAUGACCCUCGGUAGAAGGAGGAUCAA | – | – | 18.1 | 21.5
8 | AUCUUUAACAUAGGAUAUAGUAUGAAGGUUUAUUUAGAAGGAUGUCACAUGAGGAUCACCCAUGUAAUAGGAUUACCCAUGUAU | – | – | 29.8 | 21.9
9 | GGAAAACAUGAGGAUCACCCAUGUGAAAACGUGGGAGGAUAUCGAUGGAAACCAUACUGUCGAGAAGGCCCAUGUC | 51.8 | 18 | – | –
10 | AGACGGAGCUGAGGAUAUAACAUGAGGAUCACCCAUGUAAGUCUCCAGGAAACUGGAGACAAAUGUUAGAAGGCAGCUCCGUCA | – | – | 39.8 | 51.2
11 | CCUUUCCGAGGAUAUACAUGAGGAUCACCCAUGUGAUCCUAAGGCUGAUCAAGCCUAUGUAGAAGGCGCAAAUC | – | – | 133 | 182
12 | UGUAUGGACAGAGGAUAUGCCGAUAGGAUCUAUUAUCGAAGAAUCCUCACAUGAGGAUCACCCAUGUAGAAGGCUGUCCAUACU | – | – | 9.32 | 35.8
13 | GAAUGCAGAGGAUAUACGGGACAGCAUCGAAAGAUGCUGAAACAUGAGGAUCACCCAUGUAGAAGGCUGCAGAA | – | – | 73.2 | 154
14 | AAAAGGCUAGGAUAUACCAGUGGGUGUAAGAACUCAAAGUUACAUGAGGAUCACCCAUGUAGAAGGAGUAAAAU | – | – | 17.1 | 40
15 | GUGCUGGAGCUUUGCUUUAGUCGUACAUGAGGAUCACCCAUGUAGGAUAUGGUAGGCUUUGCUUACUAGAAGGAUAGAGUGGUC | – | – | 40.3 | 26.8
16 | GGAUAGGACAGAGGAUAUAUGUGCUAGAGAUACUAGCAAAAUUUCCUCACAUGAGGAUCACCCAUGUAGAAGGCUGUCCUAUCG | – | – | 12.9 | 22
17 | AACAGUACAGGAUAUACAUGAGGAUCACCCAUGUGAGAAUUAAGUGGCAUACCACAAAGUAGAAGGGUACUGGA | – | – | 29.7 | 202
18 | ACUGUGCAUUAGAAGGGUGCGCGGCAAUCGCGCACAGGAUAUGAUGACAUGAGGAUCACCCAUGUCUGUGUCACCUGGGUGUCG | – | – | 13.3 | 83.8

Row | Sequence | apparent Kd [1] [nM] | apparent Kd [2] [nM] | apparent Kd [3] [nM] | apparent Kd [4] [nM]
19 | CCGAUAAUGUAGGAUAUCGUAUCGGAAACGAUACGAGAAGGACAAACAUGAGGAUCACCCAUGUUCCUUAACGG | – | – | 15.5 | 16.5
20 | UUUUUGUCAGGAUAUCUAAUCUAGAUGUUCGCAUCUAGAUUAGAGAAGGGACAUGAGGAUCACCCAUGUAGUUU | – | – | 61.9 | 253
21 | GAGUAGGGAGGAUAUACGUGCUCAAUCCCGGAAAGCGGGAAACAUGAGGAUCACCCAUGUAGAAGGCCCAUAAA | – | – | 82.1 | 46.4
22 | GUACUGUAGUGAGGAUAUACGAGCUCGAUAGAGCGGCGAUCCAUAUAUACAUGAGGAUCACCCAUGUAGAAGGCACUUCAGUAC | – | – | 7.07 | 96.5
23 | CCGGUUUAGGAGGAUAUAGGAGUCGAUAGACACCUAGAAGGCCUAACAUGAGGAUCACCCAUGUGACCUACCGG | – | – | 51.1 | 177
24 | UGCGUAUACGGAGGAUAUGUACAGGUCGCCGUACAUGAGGAUCACCCAUGUGCAGAAGGCCGUAGCGCUAAACUGGAUUGCAAU | – | – | 11.4 | 57.3
25 | CAGGACAGAGGAUAUACAUAGAUACAGAUUCAUGUAGAACUACAUGAGGAUCACCCAUGUAGAAGGCUGUCCUG | – | – | 29.5 | 300
26 | AACCUGCGUGGAGGAUAUGAGUGGUUGGACGCAUCAGAAGGCCAGCAGCCACAUGAGGAUCACCCAUGUACAGACACAUGUUUC | 245 | 95.1 | – | –
27 | ACAUAAUACGAGAAGGGAGUACAUGAGGAUCACCCAUGUGCUCAGAUGUACUCAGGAUAUCGGCUGACGCAAGGUUCAGGGAAU | – | – | 10.9 | 128
28 | AUCUUGCGAGGAUAUACUUACUUUUUUUCAUUUGGUUGCGAACAUGAGGAUCACCCAUGUAGAAGGUGCAUAAC | – | – | 27.6 | 23.6
29 | CCAUGCGGAUGAGGAUAUUCAUUUAUGAGGAUAGAAGAAGGCAUACAUGAGGAUCACCCAUGUAUACGCAUGAGGAUCCCUUAC | – | – | 34.2 | 27.2
30 | GUCAGCUCGUGAGGAUAUACAACGCUGCUUCGGCAGUGUAUUAAGAUCACAUGAGGAUCACCCAUGUAGAAGGCACGAGCUGAU | – | – | 15.1 | 284
31 | GCACGGUAUGUAGGAUAUGCAUAGCAUUGCUAUGCAGAAGGACAUGAGGAUCACCCAUGUAUGUAUUCCAUACUAAUCCCGUGA | – | – | 5.72 | 5.98
32 | AACGCUAAAGGAUAUACAUGAGGAUCACCCAUGUUGAGGAAGGUUAGAUGAGGAGUAAGUAGAAGGUUAGACGA | – | – | 29.2 | 25.7
33 | GUGUACAGAGGAUAUACAUGAGCUAGGAAACUAGCAACUUCACAUGAGGAUCACCCAUGUAGAAGGCUGUACAC | – | – | 26 | 128
34 | GCAGGUUUACGAGGAUAUGGGUGGUACGGACAUGAGGAUCACCCAUGUCUCCCAGAAGGCGUAGCCCAACAAAGAGAACAGGAG | 160 | 22.5 | – | –
35 | ACAUGAGGAUCACCCAUGUUUUCAGGGACUUCAAUUAUUUGUAGAAGGAUGUUUACUUGUUAGUCAUAGGAUAUACAAUUAAAU | – | – | 12.2 | 12.9
36 | CUUUUGUGAGGAUAUCAGUAGUAAAAAAAUAAAAUUAUUACUGAGAAGGCACAUGAGGAUCACCCAUGUUCCUC | – | – | 34 | 196
